According to ChEMBL document CHEMBL5252514, “Conopeptide-Derived κ-Opioid Agonists (Conorphins): Potent, Selective, and Metabolic Stable Dynorphin A Mimetics with Antinociceptive Properties” (J Med Chem, 2016):
Where a SMILES comes first, the peptide text is derived from it.

Key:
Homo sapiens [1] = species: Homo sapiens; assay: Selectivity ratio, ratio of Ki for human KOR to Ki for human MOR
Homo sapiens [2] = species: Homo sapiens; assay: Selectivity ratio, ratio of Ki for human KOR to Ki for human NOP
[3] = molecular target: T1, Kappa-type opioid receptor (Homo sapiens, UniProt P41145); assay: Agonist activity at human kappa opioid receptor expressed in CHO-K1 cells assessed as ERK phosphorylation incubated for 2 hrs by Alphascreen surefire method; format: cell-based
T1 sequence (P41145 whole entry): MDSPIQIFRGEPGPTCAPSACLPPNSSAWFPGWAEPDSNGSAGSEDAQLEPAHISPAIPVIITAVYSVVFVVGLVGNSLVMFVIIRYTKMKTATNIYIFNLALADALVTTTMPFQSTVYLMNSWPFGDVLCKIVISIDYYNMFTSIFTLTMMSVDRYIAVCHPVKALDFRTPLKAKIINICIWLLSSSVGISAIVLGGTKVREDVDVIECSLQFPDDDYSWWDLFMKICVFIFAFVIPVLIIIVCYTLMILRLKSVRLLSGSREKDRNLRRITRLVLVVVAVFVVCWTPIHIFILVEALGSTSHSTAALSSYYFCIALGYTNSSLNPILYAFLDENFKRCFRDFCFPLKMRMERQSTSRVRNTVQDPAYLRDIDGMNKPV
How it was run: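 CHO-K1 cells transiently transfected with KOR plasmid, harvested 24 h later, plated at 50,000 cells/well and settled 24 h, then serum-starved 12 h. Ligands in serum-free medium applied 10 min at room temperature. Lysates read by AlphaScreen SureFire phospho-ERK1/2 after 2 h at 37 °C. Curves fitted by sigmoidal dose-response.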

[4] = molecular target: T1, Kappa-type opioid receptor; assay: Displacement of [3H]U69593 from human kappa opioid receptor expressed in CHO-K1 cells incubated for 1 hr by 1450 microbeta scintillation counter analysis; format: cell-based
How it was run: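 Membranes from transiently KOR-transfected CHO-K1 cells (~2 µg/well) used in SPA with 3H-U69,593 (1 nM). Competitor ranged 1 pM–10 µM in 50 mM Tris-HCl pH 7.4, 5 mM MgCl2, 0.1% BSA. Incubated 1 h at room temperature with shaking. Nonspecific binding defined with 10 µM dynorphin A. Sigmoidal dose-response fit; at least three independent experiments in triplicate.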

[5] = Metabolic stability in Wistar rat plasma assessed as half life by HPLC analysis; format: ADME, cell-free
How it was run: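 Peptide at 1 mg/mL in sterile PBS pH 7.4 was mixed 1:1 with thawed, centrifuged Wistar rat plasma supernatant and incubated at 37°C in triplicate. Samples at 0, 1, 2, 3, 4, 6 and 24 h were quenched with acetonitrile and then 2% TFA/water, and analysed by HPLC with inline electrospray MS.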

[6] = molecular target: T1, Kappa-type opioid receptor; assay: Agonist activity at human kappa opioid receptor expressed in CHO-K1 cells assessed as inhibition of forskolin-stimulated cAMP production incubated for 30 mins by LANCE cAMP assay; format: cell-based
How it was run: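 Transiently KOR-transfected CHO-K1 cells taken 24 h post-transfection, 3,000 cells/well in HBSS stimulation buffer (0.1% BSA, 0.5 mM IBMX, 5 mM HEPES, pH 7.4). Forskolin (1 µM final) and ligand added, then 30 min at RT. LANCE Eu-cAMP tracer/anti-cAMP TR-FRET read after 1 h at RT. Sigmoidal dose-response fit.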

Homo sapiens [7] = species: Homo sapiens; assay: Selectivity ratio, ratio of Ki for human KOR to Ki for human DOR

## CC[C@H](C)[C@H](NC(=O)[C@H](CCC(N)=O)NC(=O)[C@H](CCCNC(=N)N)NC(=O)[C@H](CCCNC(=N)N)NC(=O)[C@@H]1CSSC[C@H](NC(=O)[C@@H]2CCC(=O)N2)C(=O)N1)C(=O)N[C@H]1CSSC[C@@H](C(N)=O)NC1=O (HELM PEPTIDE1{[Glp].C.C.R.R.Q.I.C.C.[am]}$PEPTIDE1,PEPTIDE1,2:R3-3:R3|PEPTIDE1,PEPTIDE1,8:R3-9:R3$$$V2.0)
Homo sapiens [1]
  Ratio Ki: > 630
Homo sapiens [2]
  Ratio Ki: > 630
[3]
  EC50: 5.86 µM
[4]
  Ki: 67.5 nM
[5]
  half-life: 15 min
[6]
  EC50: 11.5 nM
Homo sapiens [7]
  Ratio Ki: > 630

## N=C(N)NCCC[C@@H](NC(=O)[C@@H](CCCNC(=N)N)NC(=O)[C@@H]1CCCN1C(=O)c1ccccc1)C(=O)N[C@@H](CCC(N)=O)C(=O)N[C@H](C(=O)N[C@H]1CSSC[C@@H](C(N)=O)NC1=O)C1CCCCC1
Homo sapiens [1]
  Ratio Ki: > 125000
Homo sapiens [2]
  Ratio Ki: > 125000
[3]
  EC50: 0.00062 µM
[4]
  Ki: 0.48 nM
[5]
  half-life: 1200 min
[6]
  EC50: 0.39 nM
Homo sapiens [7]
  Ratio Ki: > 125000

## N=C(N)NCCC[C@@H](NC(=O)c1cnc2ccccc2c1)C(=O)N[C@H](CCCNC(=N)N)C(=O)N[C@@H](CCC(N)=O)C(=O)N[C@@H](CC1CCCCC1)C(=O)N[C@H]1CSSC[C@@H](C(N)=O)NC1=O
[4]
  Ki: 0.71 nM
[5]
  half-life: 45 min

## N=C(N)NCCC[C@@H](NC(=O)[C@@H](CCCNC(=N)N)NC(=O)[C@@H]1CCCN1C(=O)c1ccccc1)C(=O)NCC(=O)N[C@@H](CC1CCCCC1)C(=O)N[C@H]1CSSC[C@@H](C(N)=O)NC1=O
[4]
  Ki: 0.16 nM
[5]
  half-life: 60 min

## N=C(N)NCCC[C@@H](NC(=O)[C@@H](CCCNC(=N)N)NC(=O)[C@@H]1CCCN1C(=O)c1ccc(O)cc1)C(=O)N[C@@H](CCC(N)=O)C(=O)N[C@@H](CS)C(=O)N[C@@H](CC1CCCCC1)C(=O)N[C@H]1CSSC[C@@H](C(N)=O)NC1=O
[4]
  Ki: 1.2 nM
[5]
  half-life: 120 min

## N=C(N)NCCC[C@H](NC(=O)[C@@H](CCCNC(=N)N)NC(=O)[C@@H]1CCC(=O)N1)C(=O)N[C@@H](CCC(N)=O)C(=O)N[C@@H](CC1CCCCC1)C(=O)N[C@H]1CSSC[C@@H](C(N)=O)NC1=O
[4]
  Ki: 13 nM
[5]
  half-life: 90 min

## N=C(N)NCCC[C@@H](NC(=O)[C@@H](CCCNC(=N)N)NC(=O)[C@@H]1CCCN1C(=O)c1ccc(Cl)c(Cl)c1)C(=O)N[C@@H](CCC(N)=O)C(=O)N[C@@H](CS)C(=O)N[C@@H](CC1CCCCC1)C(=O)N[C@H]1CSSC[C@@H](C(N)=O)NC1=O
[4]
  Ki: 0.98 nM
[5]
  half-life: 60 min

## N=C(N)NCCC[C@H](NC(=O)[C@@H](CCCNC(=N)N)NC(=O)[C@@H](CCCNC(=N)N)NC(=O)[C@@H]1CCCN1C(=O)c1ccccc1)C(=O)N[C@@H](CC1CCCCC1)C(=O)N[C@H]1CSSC[C@@H](C(N)=O)NC1=O
[4]
  Ki: 0.23 nM
[5]
  half-life: 720 min

## CC[C@H](C)[C@H](NC(=O)[C@H](CCC(N)=O)NC(=O)[C@H](CCCNC(=N)N)NC(=O)[C@H](CCCNC(=N)N)NC(=O)[C@@H]1CCC(=O)N1)C(=O)N[C@H]1CSSC[C@@H](C(N)=O)NC1=O (HELM PEPTIDE1{[Glp].R.R.Q.I.C.C.[am]}$PEPTIDE1,PEPTIDE1,6:R3-7:R3$$$V2.0)
Homo sapiens [1]
  Ratio Ki: > 250
Homo sapiens [2]
  Ratio Ki: > 250
[3]
  EC50: 7.49 µM
[4]
  Ki: 191 nM
[5]
  half-life: 180 min
[6]
  EC50: 1.9 nM
Homo sapiens [7]
  Ratio Ki: > 250

## N=C(N)NCCC[C@@H](NC(=O)[C@@H]1Cc2ccccc2CN1)C(=O)N[C@H](CCCNC(=N)N)C(=O)N[C@@H](CCC(N)=O)C(=O)N[C@@H](CC1CCCCC1)C(=O)N[C@H]1C[Se][Se]C[C@@H](C(N)=O)NC1=O
[4]
  Ki: 2.4 nM
[5]
  half-life: 360 min

## N=C(N)NCCC[C@H](NC(=O)[C@@H]1CCC(=O)N1)C(=O)N[C@H](CCCNC(=N)N)C(=O)N[C@@H](CCC(N)=O)C(=O)N[C@@H](CC1CCCCC1)C(=O)N[C@H]1CSSC[C@@H](C(N)=O)NC1=O
[4]
  Ki: 16.1 nM
[5]
  half-life: 1200 min
